Data from ChEMBL document CHEMBL1821586, “Identification and biological activities of new taccalonolide microtubule stabilizers” (J Med Chem, 2011).
The source made the active and inactive calls. The rule behind the calls is not given here.

Columns and labels:
[1] = Antitumor activity against mouse 16/C cells allografted in mouse B6C3F1 assessed as decrease in tumor mass at 56 mg/kg, iv administered on days 1,4,6 and day 8 or 9 relative to control; format: functional
Summary of the method: (§1)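 Female B6C3F1 mice (mean 19.3 ± 1.0 g) carried bilateral s.c. Mammary 16/C tumor fragments implanted day 0, 5 mice/group. […] All were given IV in 0.2 ml. Tumor mass = L×W²/2, measured 2–3 times weekly. %T/C = treated/control median mass, zeros included, taken when control tumors reach ~700–1200 mg.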

[2] = test system: Mus musculus; assay: Toxicity in B6C3F1 mouse allografted with mouse 16/C cells assessed as mean body weight loss at 40 mg/kg, iv administered on days 1,4,6 and day 8 or 9 (reference value: -2.2%); format: organism-based; design: dose 40 mg/kg, route intravenous; settings: in vivo
[3] = Antitumor activity against mouse 16/C cells allografted in mouse B6C3F1 assessed as gross log cell killing at 56 mg/kg, iv administered on days 1,4,6 and day 8 or 9 relative to control; format: functional
Summary of the method: (§2)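 Mammary 16/C tumor fragments implanted bilaterally s.c. in female B6C3F1 mice on day 0, 5 mice/group. Taccalonolides in 50% DMSO:50% Cremophor stock, diluted with sterile water, given i.v. in 0.2 ml on days 1, 4, 6, plus one dose 2–3 days later (A, N) or further doses days 8, 9, 11 (E). Tumor mass = length × width²/2, measured 2–3 times weekly. Gross log cell kill = (T-C)/3.32 × Td, with T-C the days to 1000 mg.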

[4] = Antitumor activity against mouse 16/C cells allografted in mouse B6C3F1 assessed as delay in tumor growth at 40 mg/kg, iv administered on days 1,4,6 and day 8 or 9 relative to control; format: functional
Summary of the method: (§3)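 Mammary 16/C fragments implanted s.c. bilaterally in female B6C3F1 mice on day 0, 5 mice/group, IV dosing in 0.2 ml. Tumors measured 2–3 times weekly. T-C = median days for treated vs control tumors to reach 1000 mg. Gross log cell kill = (T-C)/3.32×Td, with Td the doubling time from a log-linear fit of control tumor growth.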

[5] = Toxicity in B6C3F1 mouse allografted with mouse 16/C cells assessed as lethality at 56 mg/kg, iv; format: organism-based; design: dose 56 mg/kg, route intravenous; settings: in vivo, read-out: Activity
[6] = test system: HeLa; assay: Cell cycle arrest in human HeLa cells assessed as accumulation of cells at G2/M phase at 3.5 uM after 18 hrs by flow cytometric analysis; format: functional, cell-based
Summary of the method: (§4)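 DNA stained with propidium iodide (Krishan's reagent); DNA content measured by flow cytometry and plotted as PI intensity vs events.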

[7] = Antitumor activity against mouse 16/C cells allografted in mouse B6C3F1 assessed as delay in tumor growth at 56 mg/kg, iv administered on days 1,4,6 and day 8 or 9 relative to control; format: functional; summary of the method: as §3
[8] = Antitumor activity against mouse 16/C cells allografted in mouse B6C3F1 assessed as gross log cell killing at 40 mg/kg, iv administered on days 1,4,6 and day 8 or 9 relative to control; format: functional; summary of the method: as §2
[9] = test system: HeLa; assay: Antiproliferative activity against human HeLa cells after 48 hrs by SRB assay; format: functional, cell-based
Summary of the method: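 HeLa cells grown in BME with 10% FBS and 50 µg/ml gentamicin, drug-treated 48 h, proliferation read by SRB assay.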

[10] = test system: HeLa; assay: Inhibition of beta tubulin in human HeLa cells assessed asultiple abnormal mitotic spindle formation at 3.5 uM after 18 hrs by immunofluorescence analysis; format: cell-based
[11] = Antitumor activity against mouse 16/C cells allografted in mouse B6C3F1 assessed as decrease in tumor mass at 40 mg/kg, iv administered on days 1,4,6 and day 8 or 9 relative to control; format: functional; summary of the method: as §1
[12] = test system: Mus musculus; assay: Toxicity in B6C3F1 mouse allografted with mouse 16/C cells assessed as mean body weight loss at 56 mg/kg, iv administered on days 1,4,6 and day 8 or 9 (reference value: -2.2%); format: organism-based; design: dose 56 mg/kg, route intravenous; settings: in vivo
[13] = test system: HeLa; assay: Induction of interphase microtubule bundling in human HeLa cells at 3.5 uM after 18 hrs by indirect immunofluorescence analysis; format: cell-based
[14] = Antitumor activity against mouse 16/C cells allografted in mouse B6C3F1 assessed as gross log cell killing at 36 mg/kg, iv administered on days 1,4,6 and day 8 or 9 relative to control; format: functional; summary of the method: as §2
[15] = test system: Mus musculus; assay: Toxicity in B6C3F1 mouse allografted with mouse 16/C cells assessed as mean body weight loss at 36 mg/kg, iv administered on days 1,4,6 and day 8 or 9 (reference value: -2.2%); format: organism-based; design: dose 36 mg/kg, route intravenous; settings: in vivo
[16] = test system: HeLa; assay: Inhibition of beta tubulin in human HeLa cells assessed asultiple abnormal mitotic spindle formation at 1.3 uM after 18 hrs by immunofluorescence analysis; format: cell-based
[17] = Toxicity in B6C3F1 mouse allografted with mouse 16/C cells assessed as lethality at 20 mg/kg, iv administered on days 1,4,6 and day 8 or 9 measured after 12 days relative to control; format: organism-based; design: dose 20 mg/kg, route intravenous; settings: in vivo, read-out: Activity
Summary of the method: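 Female B6C3F1 mice, 5 per group, bore bilateral s.c. Mammary 16/C fragments. Taccalonolides in DMSO:Cremophor diluted with water were given i.v. on days 1, 4, 6 plus a later dose (A, N) or days 8, 9, 11 (E). Mice were weighed and observed daily, and lethality was recorded per group.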

[18] = Antitumor activity against mouse 16/C cells allografted in mouse B6C3F1 assessed as decrease in tumor mass at 20 mg/kg, iv administered on days 1,4,6 and day 8 or 9 relative to control; format: functional; summary of the method: as §1
[19] = Antitumor activity against mouse 16/C cells allografted in mouse B6C3F1 assessed as delay in tumor growth at 36 mg/kg, iv administered on days 1,4,6 and day 8 or 9 relative to control; format: functional; summary of the method: as §3
[20] = Antitumor activity against mouse 16/C cells allografted in mouse B6C3F1 assessed as gross log cell killing at 20 mg/kg, iv administered on days 1,4,6 and day 8 or 9 relative to control; format: functional; summary of the method: as §2
[21] = Antitumor activity against mouse 16/C cells allografted in mouse B6C3F1 assessed as decrease in tumor mass at 36 mg/kg, iv administered on days 1,4,6 and day 8 or 9 relative to control; format: functional; summary of the method: as §1
[22] = test system: Mus musculus; assay: Toxicity in B6C3F1 mouse allografted with mouse 16/C cells assessed as mean body weight loss at 20 mg/kg, iv administered on days 1,4,6 and day 8 or 9 (reference value: -2.2%); format: organism-based; design: dose 20 mg/kg, route intravenous; settings: in vivo
[23] = Antitumor activity against mouse 16/C cells allografted in mouse B6C3F1 assessed as delay in tumor growth at 20 mg/kg, iv administered on days 1,4,6 and day 8 or 9 relative to control; format: functional; summary of the method: as §3
[24] = test system: HeLa; assay: Induction of interphase microtubule bundling in human HeLa cells at 1.3 uM after 18 hrs by indirect immunofluorescence; format: cell-based
[25] = test system: HeLa; assay: Cell cycle arrest in human HeLa cells assessed as accumulation of cells at G2/M phase at 1.3 uM after 18 hrs by flow cytometric analysis; format: functional, cell-based; summary of the method: as §4

`CC(=O)O[C@@H]1[C@H]2[C@H]3[C@H]([C@H](OC(C)=O)[C@H](OC(C)=O)[C@]2(C)[C@@H]2[C@@H]1[C@]1(C)C(=C[C@H]2C)OC(=O)[C@@]1(C)O)[C@]1(C)[C@H](C[C@@H]2O[C@@H]2[C@@H]1OC(C)=O)C(=O)[C@@H]3O` [TACCALONOLIDE A] gave a T/C [1] of 0%, an Activity [2] of -6.3% and an LCK [3] of 4. For the same compound, the Time [4] was 4 days, the mortality [5] was 20% and the Activity [6] was “Active”. The Time [7] was 16 days, the LCK [8] was 1 and the IC50 [9] was 594 nM. The inhibition [10] was “Active”, the T/C [11] was 24% and the Activity [12] was -16.7%. The Activity [13] was “Active”.

In the case of `CC(=O)O[C@H]1C[C@H]2[C@H]([C@@H]3[C@@H](O)[C@@H]4[C@H]([C@H](C)C=C5OC(=O)[C@@](C)(O)[C@@]54C)[C@]31C)[C@@H](O)C(=O)[C@H]1C[C@@H]3O[C@@H]3[C@H](OC(C)=O)[C@@]12C` [TACCALONOLIDE N], the LCK [14] is reported as 1.25, the Activity [15] is reported as -8.2% and the inhibition [16] is reported as “Active”. It also gave a mortality at 288 h [17] of 0%, a T/C [18] of 43% and a Time [19] of 5 days. It also gave an LCK [20] of 0.25, an IC50 [9] of 247 nM and a T/C [21] of 0%. The Activity [22] was -2.1%, the Time [23] was 1 days and the Activity [24] was “Active”. The Activity [25] was “Active”.
